# PLC-gamma1 inh: PLC-gamma1 (human) inhibition, primary screen; P19174; purified PLC-gamma1, fluorogenic substrate, fluorescence; inhibition, % at 12.2 µM; actives 0.84% (n = 370,000); in the data active means inhibition above about 9.5%
# Arr AP2 block: human beta-arrestin and AP2 interaction inhibition; FITC-arrestin peptide / GST-AP2 beads, flow cytometry; AP2 beta2 appendage carries R879A mutation; inhibition, % at 10 µM; actives 0.31% (n = 340,000);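 active means inhibition above a set limit, near 3 SD of compounds lacking own fluorescence, cut at about 54% in these data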;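 further: plate controls were DMSO wells for no effect and 5 µM unlabelled arrestin peptide for full effect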
#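 system = GST-tagged AP2 beta2-adaptin appendage (R879A) on 4 µm glutathione beads | reagent = FITC-labelled arrestin peptide probe, 50 nM final | schedule = compound with beads 12 min RT, then probe 1 h RT | signal = HyperCyt-sampled flow cytometry, FL1 channel, ex 488/em 535 nm | read-out = percent response from loss of bead-bound FITC fluorescence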
# PLC-beta3 inh: blocks human PLC-beta3 enzyme activity. Purified PLC-beta3, fluorogenic substrate, fluorescence. AID 720704. inhibition, % at 12.2 µM. actives 0.18% (n = 370,000);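 further: 0% = median of compound wells on plate and 100% = full blocker control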
# proCasp3 act: activates human procaspase-3; recombinant procaspase-3 D3A, Ac-DEVD-pNA absorbance 405 nm; activation, % at 8.5 µM; actives 0.11% (n = 330,000);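 active means activation above the mean of all tested compounds plus 3 SD, cut at about 21% in these data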;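 further: 0% = DMSO alone and 100% = DMSO wells spiked with extra 5 µM PC-3 D3A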
# Target sequence (P42574 whole entry D9A/D28A/D175A): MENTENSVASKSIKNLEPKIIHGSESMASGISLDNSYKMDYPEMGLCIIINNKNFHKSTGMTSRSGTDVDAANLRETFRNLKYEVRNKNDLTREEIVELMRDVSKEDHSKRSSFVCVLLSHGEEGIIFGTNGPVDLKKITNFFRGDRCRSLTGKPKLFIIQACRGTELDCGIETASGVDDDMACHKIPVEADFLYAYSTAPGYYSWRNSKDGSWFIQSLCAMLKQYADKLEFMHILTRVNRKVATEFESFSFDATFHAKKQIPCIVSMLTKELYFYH
#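 Test system: Procaspase-3 D3A mutant; medium: Zinc-free HEPES/NaCl buffer with 0.01% Triton X-100 at pH 7.4; reagent: DEVD-pNA substrate; doses: one concentration, 8.5 µM nominal, 0.8% DMSO; times: 1 h preincubation plus 2 h reaction at 25 °C; signal: Epi-absorbance at 405 nm of released p-nitroaniline, 0 and 120 min; replicates: singlicate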
# procasp7 counter: counter-screen for procaspase-3 activators: activators of human procaspase-7; P55210; recombinant procaspase-7, Ac-DEVD-pNA absorbance 405 nm; D23A/D198A/D206A triple mutant, cannot self-cleave; scale: DMSO 0, 5 µM enzyme 100; activation, % at 8.5 µM; actives 0.093% (n = 330,000); AID 463210;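 active means percent activation above the screen-wide mean plus 3 SD, cut at about 25% in these data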
# Target sequence (P55210 whole entry D23A/D198A/D206A): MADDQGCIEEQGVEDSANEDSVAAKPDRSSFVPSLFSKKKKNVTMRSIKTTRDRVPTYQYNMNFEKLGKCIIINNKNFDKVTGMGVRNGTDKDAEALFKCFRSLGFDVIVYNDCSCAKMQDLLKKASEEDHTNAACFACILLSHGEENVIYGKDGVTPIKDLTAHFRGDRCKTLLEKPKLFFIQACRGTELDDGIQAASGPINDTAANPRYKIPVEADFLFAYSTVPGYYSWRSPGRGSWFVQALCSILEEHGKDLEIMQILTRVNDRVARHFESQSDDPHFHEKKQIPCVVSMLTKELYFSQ
#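 System: Procaspase-7 triple mutant (PC-7 D3A); measure: % activation from two-timepoint absorbance difference, scaled to controls; times: 1 h compound preincubation, 2 h substrate cleavage, 25 °C; also added: Ac-DEVD-pNA substrate, 400 µM as added; measured by: Epi-absorbance of released pNA at 405 nm, two timepoints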
# sPLA2-III inh: Blocks human group III sPLA2 activity; actives 0.56% (n = 370,000); Q9NZ20; QFRET BODIPY PC-A2 liposome hydrolysis, fluorescence; inhibition, % at 12.2 µM;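 active means inhibition above mean plus 3 SD of compounds lying within the high and low control bounds, cut at about 19% in these data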;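 further: 0% = median of test compound wells and 100% = no enzyme DMSO wells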
# PLCg1 ctr: PLC-gamma1 inhibition, counter-screen for PLC-beta3 hits; shares compounds with PLC-gamma1 inh; inhibition, % at 12.3 µM; purified PLC-gamma1, fluorogenic substrate, fluorescence; actives 3.1% (n = 3,300); AID 743258; in the data active means inhibition above about 9.5%
# PLCb3 confirm: confirmation of human PLC-beta3 inhibitors. shares compounds with PLC-gamma1 inh. purified PLC-beta3, fluorogenic substrate fluorescence. inhibition, % at 12.3 µM. actives 1% (n = 3,300). AID 743261
# Numbers without * were called inactive; / = not tested or not shown. A selection: hits, their analogues and other compounds. The true share with any hit is near 1.9%. Unless noted, no stated cut-off is given here; in the data, active means inhibition above about 11%; inactive means the rest.
SMILES,PLC-gamma1 inh,Arr AP2 block,PLC-beta3 inh,proCasp3 act,procasp7 counter,sPLA2-III inh,PLCg1 ctr,PLCb3 confirm
COC(=O)[C@H](C(C)C)N1Cc2nnn(CC3CCCCC3)c2-c2ccccc2S1(=O)=O,2.9,/,5.0,/,/,-1.0,/,/
Cc1cc(=O)oc(C)c1C(=O)OCC(=O)c1ccc(Cl)c(Cl)c1,-5.5,15.2,-4.5,5.3,4.5,-27.1,/,/
CC(=O)Nc1ccc(S(=O)(=O)NCC(=O)OCC(=O)N2CCc3ccccc32)cc1,13.3*,8.5,1.5,-17.5,-3.5,2.3,-9.1,-6.3
Cc1ccc(S(=O)(=O)NC(C)(C)CSc2nncn2N)cc1,11.0*,5.6,2.8,1.2,1.2,-10.3,0.3,1.9
CC12CC3(C)CC(C)(C1)CC(C(N)=O)(C2)C3,10.5*,5.5,12.6*,7.0,2.9,4.8,3.5,-2.1
Fc1ccc(C2=NOC(c3nnc(-c4ccccc4)o3)C2)cc1 (stereo not given),6.0,-6.8,12.4*,6.2,-7.9,-0.7,-6.5,-1.7
COc1ccc2nc(SCC(=O)NCc3ccc4c(c3)OCO4)[nH]c2c1,-2.0,20.9,2.3,8.3,6.9,0.4,/,/
CC1(C)CC(C(=O)Nc2ccccc2)C(=O)O1 (stereo not given),-1.2,10.1,1.5,4.0,4.2,-12.1,/,/
CC1(C(=O)NS(=O)(=O)c2cccs2)CCN1C(=O)c1ccccc1 (stereo not given),2.6,/,4.0,/,/,13.9,/,/
COCCN(C(=O)CNC(=O)c1ccco1)C(C(=O)NC1CCCC1)c1ccc(F)cc1 (stereo not given),1.3,25.9,-8.3,7.6,0.8,10.8,/,/
Cn1c(SCC(=O)NCC2CCCO2)nnc1-c1ccc(S(=O)(=O)N2CCCC2)cc1 (stereo not given),9.8*,-6.9,-1.4,2.7,4.1,-5.8,-8.5,-3.5
COc1ccc(NC(=O)c2cc(-c3cc(Cl)ccc3OC)n[nH]2)c(OC)c1,12.3*,/,4.7,/,/,-1.5,-7.6,-9.3
O=C(Oc1cccc(N2C(=O)CCC2=O)c1)C1CC(=O)N(c2ccc(Br)cc2)C1 (stereo not given),6.9,13.2,11.2*,-2.6,0.7,-1.9,-3.4,2.9
CCOC(=O)c1csc(NC(=O)C2CCCN(S(=O)(=O)c3ccc(C)cc3)C2)n1 (stereo not given),1.8,/,0.5,/,/,-27.4,/,/
O=C(COc1ccc(S(=O)(=O)N2CCOCC2)cc1)NC1CC1,10.1*,-6.9,1.6,4.0,5.2,10.4,0.5,3.0
Cc1nn(-c2ccccc2)c(NC(=O)C(C)C)c(-c2ccccc2)c1=O,1.2,1.9,-8.0,4.5,-1.7,18.4,/,/
CSc1ncccc1C(=O)NC1CCCc2c1cnn2-c1ccc(C)c(C)c1 (stereo not given),11.4*,23.1,-7.8,-2.9,6.0,-5.6,1.9,0.1
N#CCC[C@H]1CC[C@]2(CCCN(C(=O)C3CCCC3)C2)O1,2.5,/,2.3,/,/,5.1,/,/
Cc1ccc(Sc2nc3c(c(=O)[nH]c(=O)n3C)n2CCc2ccccc2)cc1,5.5,20.6,12.9*,1.2,0.1,-1.3,-2.3,-2.2
O=C(Cn1cnc2sc(-c3ccccc3)cc2c1=O)NCCc1ccccc1,-1.3,-5.3,-5.5,-1.0,1.9,-2.2,/,/
O=C(CSc1nnc(COc2ccccc2)n1-c1ccc(Cl)cc1)Nc1ccccc1-c1ccccc1,6.7,/,8.3,/,/,-20.1,/,/
CN1CCN(c2ncnc3c2ncn3[C@H]2CN(Cc3ccc(Cl)cc3)C[C@@H](CO)O2)CC1,0.7,/,-0.7,/,/,-2.4,/,/
Cc1ccc(S(=O)(=O)N2CCN(C(=O)Cn3nc(C)c([N+](=O)[O-])c3C)CC2)c(C)c1,10.0*,23.2,-8.3,6.3,-2.6,-4.0,-0.4,2.4
COc1cc(OC)nc(NC(C)=O)n1,0.3,-12.1,3.2,1.8,2.7,4.1,/,/
Cc1cc(C)n(-c2nc3c(c(=O)[nH]c(=O)n3C)n2C(C)C)n1,5.1,1.7,13.7*,5.1,-1.4,9.0,-6.2,-2.7
SMILES,PLC-gamma1 inh,Arr AP2 block,PLC-beta3 inh,proCasp3 act,procasp7 counter,sPLA2-III inh,PLCg1 ctr,PLCb3 confirm
CCCCCC(NC(=O)C1CCN(C(=O)[C@@H](NS(=O)(=O)c2ccc(C)cc2)C(C)C)CC1)C(=O)O (stereo not given in full),2.3,2.5,3.6,1.8,-8.9,1.6,/,/
CC1CCCCC1N=CC1=C(O)CC(C)(C)CC1=O (stereo not given),10.9*,-10.6,9.6,-7.1,4.2,0.2,-4.4,-2.0
CN1CC(=O)N(CC(=O)Nc2ccc(N(C)C)cc2)c2ccccc2C1=O,13.1*,17.1,4.9,-2.4,-0.2,12.9,-0.4,-3.8
c1ccc2oc(SCc3cn4ccsc4n3)nc2c1,9.5*,1.4,9.2,-8.0,-11.9,5.7,-0.9,-0.6
C[C@H]1C2CC(OC(=O)Nc3ccc4c(c3)OCO4)C(C2)[C@H]2CCCCN21 (stereo not given in full),7.5,/,0.8,/,/,8.6,/,/
Nc1nc(-c2ccccc2)c(-c2ccccc2)s1,-19.6,1.7,-25.7,-6.9,-2.4,-3.8,/,/
CCOc1ccc(S(=O)(=O)N2CCC(C(=O)NCc3cccnc3)CC2)cc1,12.4*,0.0,-2.8,1.8,8.3,3.2,-2.2,0.8
CCn1ncc(C(=O)Nc2ccc(F)cc2)c1C,-0.5,-11.7,-1.9,-5.7,4.9,-3.4,/,/
Nc1nnc(COc2ccccc2)s1,10.9*,-0.8,0.7,-8.4,12.8,1.6,-4.9,0.0
COc1ccc(NS(=O)(=O)c2cccc(C(=O)NCCCn3ccnc3)c2)cc1,10.8*,23.8,3.4,-0.3,7.4,2.1,-4.0,-7.0
CCC(=O)NC(c1ccc(C)cc1)c1cc([N+](=O)[O-])c2cccnc2c1O (stereo not given),2.7,-5.4,1.6,-34.7,-42.3,7.6,/,/
COc1cccc(C(=O)NCCN2C(=O)S/C(=C/c3cccs3)C2=O)c1OC,-0.3,-14.6,-7.0,-2.8,4.5,-4.3,/,/
C[C@H](CO)N1C[C@H](C)[C@@H](CN(C)S(C)(=O)=O)Oc2c(NC(=O)Nc3ccc(C(F)(F)F)cc3)cccc2C1=O,8.5,30.9,11.9*,-0.1,7.3,-21.6,-4.0,1.9
Cc1ccc(-c2nnc(SCC(=O)NC3CCCC3)n2C)cc1,10.8*,-7.0,-10.1,-2.3,2.2,18.2,-9.3,-2.2
O=C(Nc1ccccc1)c1cc(C2CCCN(C(=O)CCc3ccccc3)C2)on1 (stereo not given),6.2,/,10.2,/,/,-12.5,/,/
CCOC(=O)C1(CC2CC2)CCN(S(=O)(=O)C[C@]23CC[C@H](CC2=O)C3(C)C)CC1,11.9*,-7.1,4.7,-1.7,-0.3,-0.5,-1.3,2.1
O=C(Nc1ccccc1Cl)c1ccc(-n2cccn2)c([N+](=O)[O-])c1,10.7*,16.1,-2.5,0.5,8.5,6.8,-4.0,-0.4
